Measured values reported in PubChem BioAssay AID720574 (Broad Institute, 2013).
Where “and” joins values, the source holds several entries; their conditions need not be identical. Identical values can stand only once. In all, about 96,000 compounds went through this assay and about 140 (0.15%) were called active.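 Rule for the calls: active = mean replicate inhibition above about 25%, with at least 55% of replicates also reaching it (limit read from the data, passing the limit was not always enough); inconclusive = only one of those two conditions met; inactive = neither condition met.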 This excerpt belongs to a sample that is enriched for actives.

biological target: Lysine-specific demethylase 4C (Homo sapiens) (UniProt Q9H3R0); assay: inhibitors of GASC-1 (KDM4C) histone demethylase, primary screen, biochemical, single concentration HTS (AID 720574); details: GST-KDM4C 2-372, H3K9me3 peptide, LANCE TR-FRET; at 12.5 µM; stronger effect = higher value
Sequence (Q9H3R0 2-372 limits assumed): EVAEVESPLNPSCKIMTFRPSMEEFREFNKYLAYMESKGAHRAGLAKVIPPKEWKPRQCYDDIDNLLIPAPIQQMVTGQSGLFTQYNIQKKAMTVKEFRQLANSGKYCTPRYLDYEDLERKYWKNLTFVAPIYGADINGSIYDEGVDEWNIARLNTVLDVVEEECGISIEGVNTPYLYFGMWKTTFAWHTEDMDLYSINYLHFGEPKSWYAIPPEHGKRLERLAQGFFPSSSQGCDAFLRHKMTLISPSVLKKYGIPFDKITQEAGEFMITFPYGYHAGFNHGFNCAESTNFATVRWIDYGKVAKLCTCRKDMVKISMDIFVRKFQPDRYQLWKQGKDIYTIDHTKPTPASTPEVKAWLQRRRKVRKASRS
Procedure, shortened: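 Test system – GST-tagged GASC-1 (JMJD2C) catalytic fragment, aa 2-372 · Medium – HEPES buffer, pH 7.5, plus ascorbate · Reagent – H3K9me3 peptide with Fe(II)/2OG · Compound – one test concentration per compound · Timing – 30 min reaction, 60 min detection, RT · Technique – TR-FRET with Eu antibody and ULight streptavidin, EDTA stop · Read-out basis – inhibition from TR-FRET ratio decrease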

inhibition, active:
C[C@H]1CN([C@@H](C)CO)C(=O)c2cc(C#Cc3ccccc3F)cnc2O[C@H]1CN(C)C 28.4%
C[C@@H]1CN([C@@H](C)CO)S(=O)(=O)c2ccc(C#Cc3ccc(F)cc3)cc2O[C@H]1CN(C)C(=O)NC1CCCC1 55.9%

inhibition, inactive:
COc1ccc2c3c(n(C)c2c1)[C@@H](CO)N(C(=O)Nc1ccc(F)cc1)CC31CCN(C(=O)c2cccnc2)CC1 -1.49%
CO[C@H]1CN(C)C(=O)c2cc(NS(C)(=O)=O)ccc2OC[C@@H](C)N(C(=O)NC(C)C)C[C@@H]1C 1.54%
O=C(NC[C@@H]1N[C@@H](CO)[C@H]1c1ccc(-c2cccnc2)cc1)c1cccc(F)c1 -0.99%
CO[C@H]1CN(C)C(=O)c2ccc(NS(=O)(=O)c3ccccc3)cc2OC[C@@H](C)N(Cc2nccs2)C[C@@H]1C 0.175%
CS(=O)(=O)N1CC2(C1)[C@H](c1ccccc1)[C@H](CO)N2Cc1ccc(F)cc1 0.43%
O=C(Nc1ccccc1F)N1CC(=O)N2[C@H](C1)[C@H](c1ccc(C#Cc3ccc(F)cc3)cc1)[C@@H]2CO 1.34%
C[C@H](CO)N1C[C@H](C)[C@H](CN(C)C(=O)C2CC2)Oc2cc(-c3cccnc3)ccc2S1(=O)=O 0.237%
C[C@H](CO)N1C[C@H](C)[C@@H](CN(C)C(=O)c2ccncc2)Oc2cc(/C=C/c3ccccc3)ccc2S1(=O)=O -4.23%
O=C(c1ccc2c(c1)OCO2)N1CC(=O)N2[C@H](C1)[C@@H](c1ccc(C#Cc3ccccc3)cc1)[C@@H]2CO -2.3%
O=C(Cc1ccccn1)N1CC(=O)N2[C@H](C1)[C@@H](c1ccc(-c3ccccc3)cc1)[C@@H]2CO 1.11%
CO[C@H]1CN(C)C(=O)c2ccc(NC(=O)NC(C)C)cc2OC[C@@H](C)N(C(=O)CN(C)C)C[C@H]1C 0.223%
COc1ccccc1-c1cn(CC[C@@H]2CC[C@H](NC(=O)c3ccccc3F)[C@H](CO)O2)nn1 -1.5%
COCC(=O)NC[C@@H]1[C@@H](c2ccc(C3=CCCC3)cc2)[C@@H](CO)N1C(C)=O 3.61%
O=C(CC(F)(F)F)N1C[C@H]2[C@@H](c3ccccc31)[C@H](CO)N2C(=O)Cc1ccccc1 -2.83%
COC(=O)C[C@H]1CC[C@H]2[C@@H](COc3ccc(NC(=O)Nc4cccc(F)c4)cc3C(=O)N2C)O1 -1.5%
CCCC(=O)N1CCC2(CC1)CN[C@H](CO)c1[nH]c3cc(OC)ccc3c12 -0.39%
CO[C@@H]1CN(C)C(=O)c2cc(NC(=O)Nc3cc(F)ccc3F)ccc2OC[C@H](C)N(C(=O)c2ccccn2)C[C@@H]1C -1.15%
COc1ccccc1CNC(=O)C[C@H]1C[C@@H]2c3cc(NC(=O)Nc4ccccc4F)ccc3O[C@@H]2[C@H](CO)O1 -9.36%
COCc1cn(CC[C@@H]2CC[C@@H](NC(=O)Cc3cccnc3)[C@@H](CO)O2)nn1 1.27%
O=C(NCc1ccc(F)cc1)[C@@H]1[C@@H](CO)[C@@H]2Cn3c(cccc3=O)[C@@H]2N1C(=O)c1cccnc1 -0.929%
O=C(C1CCOCC1)N1C[C@H]2[C@@H](c3ccccc31)[C@@H](CO)N2Cc1ccccc1 2.96%
O=C(Nc1ccccc1F)N1CC(=O)N2[C@H](C1)[C@@H](c1ccc(C#CC3CC3)cc1)[C@@H]2CO 1.64%
CCCN1C[C@H](C)[C@@H](OC)CN(C)C(=O)c2ccc(NC(=O)CC)cc2OC[C@@H]1C 2.58%
C[C@H](CO)N1C[C@H](C)[C@H](CN(C)Cc2ccncc2)Oc2ncc(C#CCC3CCCCC3)cc2C1=O 2.4%
CCS(=O)(=O)Nc1ccc2c(c1)C(=O)N(C)[C@H]1CC[C@@H](CC(=O)N3CCCCC3)O[C@H]1CO2 -0.234%
Cc1noc(C)c1NC(=O)N[C@@H]1C=C[C@@H](CC(=O)Nc2ccccc2)O[C@H]1CO 1.04%
C[C@H](CO)N1C[C@H](C)[C@@H](CN(C)S(=O)(=O)c2ccccc2)Oc2ncc(C#Cc3ccccc3F)cc2C1=O -3.49%
COc1ccc(S(=O)(=O)N[C@@H]2CC[C@@H](CC(=O)N3CCC(Cc4ccccc4)CC3)O[C@@H]2CO)cc1 -0.232%
O=C(NCC[C@H]1CC[C@H](NS(=O)(=O)c2ccccc2)[C@H](CO)O1)c1cc(Cl)cc(Cl)c1 -1.8%
CNC(=O)C[C@@H]1CC[C@@H]2[C@@H](COc3ccc(NC(=O)Nc4ccccc4OC)cc3C(=O)N2C)O1 -0.148%
C[C@H]1CN([C@@H](C)CO)C(=O)c2cc(C#Cc3ccccc3F)cnc2O[C@@H]1CN(C)C(=O)C1CC1 -1.28%
COc1cccc(-c2ccc3n(c2=O)C[C@@H]2[C@@H](CO)[C@H](C(=O)NC4CCC4)[C@H]3N2C)c1 1.02%
O=C(NC1Cc2ccccc2C1)[C@H]1[C@H](CO)[C@H]2Cn3c(ccc(C4=CCCCC4)c3=O)[C@H]2N1CC1CC1 3.76%
CN1CCN(C(=O)C[C@H]2CC[C@@H]3[C@H](COC[C@@H](O)CN3CC3CCCC3)O2)CC1 6.35%
CCCN1C[C@@H](C)[C@@H](OC)CN(C)C(=O)c2cc(NC(=O)c3ccccc3)ccc2OC[C@H]1C -1.49%
CCC(=O)N1[C@@H](CO)[C@@H](c2ccccc2)C12CN(C(=O)Cc1ccccc1)C2 7.87%
CN(C)CC(=O)Nc1ccc2c(c1)[C@H]1C[C@@H](CC(=O)NCc3ccc(Cl)cc3)O[C@@H](CO)[C@H]1O2 -0.979%
CN1CCN(C(=O)C[C@@H]2CC[C@@H]3[C@@H](COc4ccc(NC(=O)c5ccc(F)c(F)c5)cc4C(=O)N3C)O2)CC1 -0.587%
C[C@H](CO)N1C[C@H](C)[C@H](CN(C)CC2CCCCC2)OCCCC[C@H](C)Oc2ccc(NS(=O)(=O)c3ccc(F)cc3)cc2C1=O -1.51%
O=C(NCC[C@H]1CC[C@@H](NC(=O)C2CC2)[C@H](CO)O1)c1ccc(F)cc1 -0.983%
CCCN1[C@@H]2c3ccc(-c4ccccc4OC)c(=O)n3C[C@H]1[C@H](CO)[C@H]2C(=O)NCc1ccccn1 0.442%
COc1ccccc1C(=O)Nc1ccc2c(c1)OC[C@@H](C)NC[C@H](C)[C@@H](OC)CN(C)C2=O -1.47%
Cc1noc(C)c1NC(=O)N(C)C[C@@H]1OCCCC[C@H](C)Oc2ccc(NC(=O)c3ccccc3)cc2C(=O)N([C@@H](C)CO)C[C@@H]1C 1.18%
CCC(=O)Nc1ccc2c(c1)C(=O)N(C)C[C@H](OC)[C@H](C)CN(CCC(F)(F)F)[C@H](C)CO2 -0.234%
COc1cccc(C(=O)Nc2ccc3c(c2)C(=O)N(C)[C@@H]2CC[C@@H](CC(=O)NCCCN4CCOCC4)O[C@@H]2CO3)c1 -0.807%
CC(C)NC(=O)N[C@H]1CC[C@@H](CCNC(=O)C2CCC2)O[C@@H]1CO -2.41%
C[C@@H]1CN([C@@H](C)CO)S(=O)(=O)c2ccc(-c3ccccc3F)cc2O[C@H]1CN(C)Cc1cncnc1 5.07%
C/C=C/c1ccc2c(c1)O[C@@H](CN(C)C(=O)NC1CCCC1)[C@@H](C)CN([C@H](C)CO)S2(=O)=O 0.88%
COc1ccc2c3c([nH]c2c1)[C@@H](CO)N(C(=O)Nc1ccc(F)cc1)CC31CN(S(C)(=O)=O)C1 -0.649%
O=C(NCc1ccncn1)[C@@H]1[C@@H](CO)[C@@H]2Cn3c(ccc(-c4ccc(F)cc4)c3=O)[C@@H]2N1CC1CC1 12.7%
O=C(Nc1ccccc1)N1CC(=O)N2[C@@H](CO)[C@H](c3ccc(C#CC4CCCC4)cc3)[C@@H]2C1 0.422%
O=C(C[C@@H]1C=C[C@H](NC(=O)CN2CCOCC2)[C@@H](CO)O1)NC1CCC1 -2.2%
Cc1ccccc1S(=O)(=O)N1[C@@H]2CNC[C@H]1C2c1ccc(-c2cccnc2)cc1 (stereo not given in full) -0.633% and -0.155%
COc1ccc(S(=O)(=O)Nc2ccc3c(c2)C(=O)N([C@@H](C)CO)C[C@H](C)[C@@H](CN(C)C(=O)NC(C)C)OCCCC[C@H](C)O3)cc1 0.601%
CCCNC(=O)N(C)C[C@H]1Oc2cc(C#C[C@@H](C)O)ccc2S(=O)(=O)N([C@H](C)CO)C[C@H]1C 7.38%
C/C=C/c1ccc([C@H]2[C@@H](CO)N(C(=O)C3CC3)[C@@H]2CNC(=O)NC(C)C)cc1 0.927%
O=C(Cc1ccncc1)N1CC[C@@H]2[C@@H](CO)Nc3ccc(C4=CCCCC4)cc3[C@@H]21 0.328%
Cc1ccc(S(=O)(=O)N[C@H]2CC[C@@H](CC(=O)N3CCc4ccccc4C3)O[C@H]2CO)cc1 0.126%
COc1ccc2c3c(n(C)c2c1)[C@H](CO)NCC31CCN(C(=O)Nc2ccccc2F)CC1 0.753%
Cc1noc(C)c1S(=O)(=O)N(C)C[C@H]1OCCCC[C@H](C)Oc2ccc(NS(=O)(=O)c3ccccc3)cc2C(=O)N([C@H](C)CO)C[C@@H]1C -0.427%
CN1C(=O)c2cc(NC(=O)C3CCC3)ccc2OC[C@@H]2O[C@@H](CC(=O)NCc3ccccc3F)CC[C@@H]21 -1.68%
CO[C@@H]1CN(C)C(=O)c2ccc(NC(=O)NC(C)C)cc2OC[C@@H](C)N(Cc2ccc(-c3ccccn3)cc2)C[C@H]1C 0.434%
CO[C@H]1CC[C@@H]2CCOc3c(C#N)cccc3C(=O)N(C)C[C@@H](OC)[C@H](C)C(=O)N(C)C[C@H]1O2 0.229%
